Source: PubChem BioAssay
Only some compounds are listed: those with a hit (about 3.3% of all), similar ones and a draw of the others.
Exocytosis inh: blocks lytic granule exocytosis; inhibition, % at 10 µM; TALL-104 LAMP-1 surface exposure, flow cytometry; cells stimulated with thapsigargin and PMA; AID 651702; 360,000 compounds, 0.66% hits;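 active = inhibition above about 55%, limit read from the data; inconclusive = no clear call, values can overlap the other calls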
CendR NRP1 mod: alters CendR peptide binding to human NRP-1 | O14786 | 360,000 compounds, 0.85% hits | inhibition, % at 25 µM | FAM-RPARPAR peptide binding to NRP-1, fluorescence polarization;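 active = inhibition or corrected inhibition above about 18%, plus a signal ratio from 0.5 to 1.5, limit read from the data, passing the limit was not always enough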
Arr AP2 block: blocks beta-arrestin peptide binding to AP2 adaptin. 340,000 compounds, 0.31% hits. FITC-arrestin peptide / GST-AP2 beads, flow cytometry; AP2 beta2 appendage carries R879A mutation. inhibition, % at 10 µM. AID 504490;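 active = inhibition above a set limit, near 3 SD of compounds lacking own fluorescence, cut at about 54% in these data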;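 also: plate controls were DMSO wells for no effect and 5 µM unlabelled arrestin peptide for full effect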
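System: GST-AP2 R879A glutathione beads. Medium: PBS with 0.05% Tween 20 and 0.1% BSA. Also added: FITC-arrestin peptide, 50 nM. Incubation: 12 min plus 1 h, RT. Measured by: high-throughput flow cytometry of beads, ex 488, em 535 nm. Evaluation: percent drop in bead-associated FITC signal.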
ATG4B inhibitor: inhibitors of human ATG4B cysteine protease; Q9Y4P1; ATG4B cleavage of LC3-PLA2, NBD-HPC fluorescence, 1 h; inhibition, % at 8.33 µM; 340,000 compounds, 0.51% hits; AID 504462; in the data active = inhibition above about 40%
Target sequence (Q9Y4P1 whole entry, looked up): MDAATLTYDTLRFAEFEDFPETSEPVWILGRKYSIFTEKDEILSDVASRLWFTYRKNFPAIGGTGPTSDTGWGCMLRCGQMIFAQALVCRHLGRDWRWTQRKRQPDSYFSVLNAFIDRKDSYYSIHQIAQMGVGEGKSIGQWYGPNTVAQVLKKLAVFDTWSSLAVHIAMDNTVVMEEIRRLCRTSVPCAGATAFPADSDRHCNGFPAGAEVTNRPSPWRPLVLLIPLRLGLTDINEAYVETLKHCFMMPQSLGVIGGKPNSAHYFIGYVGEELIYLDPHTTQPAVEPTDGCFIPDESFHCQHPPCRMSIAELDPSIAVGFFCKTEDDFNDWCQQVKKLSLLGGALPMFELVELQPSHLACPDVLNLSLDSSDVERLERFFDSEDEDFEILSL
Myeloid diff MLP: myeloid differentiation induction; 360,000 compounds, 1% hits; calls only at 10 µM; ER-HoxA9 myeloid progenitors, lysozyme-GFP differentiation, flow cytometry; AID 624256;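 active = normalized GFP-positive differentiation at or above the plate's own cutoff, the solvent-only control mean plus 3 SD; inconclusive = no clear call, values can overlap the other calls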;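 also: cells exposed to compound for four days before flow analysis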
ABCB6 inh 2: blocks the human ABCB6 transporter; K562-ABCB6 porphyrin accumulation, flow cytometry, 1 h; hits give low values; fluorescence ratio to DMSO, % at 10 µM; 360,000 compounds, 0.19% hits;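 active = fluorescence ratio to DMSO below 75%, the collection mean minus 3 SD; inconclusive = too few cells collected in the well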;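 also: signal is porphyrin accumulated inside mitochondria; 100% equals median channel fluorescence of DMSO control wells; lower ratio means ABCB6 inhibition with less porphyrin fluorescence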
Numbers without * were called inactive; i = inactive; ? = inconclusive; · = not tested or not shown; + = active, no number; ! = a repeat was not active.

SMILES | Exocytosis inh | CendR NRP1 mod | Arr AP2 block | ATG4B inhibitor | Myeloid diff MLP | ABCB6 inh 2
O=C1/C(=C\c2ccncc2)N2CCC1CC2 | 0 | 4 | -2 | 3 | i | 102
CCN(CC)C(=O)Cn1cc(/C=C2\C(=O)NC(=O)N(c3ccccc3F)C2=O)c2ccccc21 | 28 | 3 | 25 | 10 | + | 95
C[C@@H]1CN([C@H](C)CO)C(=O)c2c(c3ccccc3n2C)-c2ccccc2CO[C@H]1CN(C)Cc1ccc2c(c1)OCCN2C | 0 | -14 | · | · | i | 97
C=C(C)C(Cc1c(OC)ccc(C(=O)/C=C/c2ccc(O)cc2)c1O)OO (stereo not drawn) | 6 | -14 | 17 | -40 | i | 98
COC(=O)C1=C(c2ccccc2)C[C@@H]2CC[C@H]1N2C(=O)NCCS(C)=O (stereo partly drawn) | -14 | 23 | -8 | -11 | i | 97
C[C@]12CCC3C(CC[C@@H]4[C@H]5O[C@H]5CC[C@]34C)C1CC[C@@H]2O (stereo partly drawn) | -7 | -5 | 6 | 0 | i | 99
O=C1NC(=O)C(CCc2ccncc2)(Cc2cccc(Cl)c2Cl)C(=O)N1c1ccc(Br)cc1 (stereo not drawn) | 2 | 1 | -6 | -8 | + | 97
CCOC(=O)C1=C(N)Oc2c(c(=O)oc3ccccc23)C12C(=O)N(C)c1ccccc12 (stereo not drawn) | -3 | -17 | 14 | -7 | i | 97
CC(=O)OC1CC(OC2C(O)CC(OC3C(O)CC(OC4CCC5(C)C(CCC6C5CC(O)C5(C)C(C7=CC(=O)OC7)CCC65O)C4)OC3C)OC2C)OC(C)C1OC1OC(CO)C(O)C(O)C1O (stereo not drawn) | -5 | -8 | -35 | -4 | + | 137
COP(=O)(OC)C(NC(C)=O)C(Cl)(Cl)Cl (stereo not drawn) | 0 | -4 | 3 | -3 | i | 93
COC(=O)C1=C(c2ccc(-c3ccccc3)c(F)c2)C[C@@H]2CC[C@H]1N2C(=O)N1CCC(C)CC1 | -4 | 25* | -2 | 1 | i | 86
CCCNC(=O)N1[C@H]2CC[C@@H]1C(C(=O)OC)=C(c1cccc(C#N)c1)C2 | -2 | -6 | -12 | 5 | i | 97
C=C[C@@H]1C2=CCOC(=O)C2=CO[C@H]1O[C@@H]1O[C@H](CO)[C@@H](O)[C@H](O)[C@H]1O | -6 | 24* | -3 | -5 | i | 95
CN1CC[C@@]2(C)c3cc(O)ccc3N(C)[C@@H]12 | 1 | 28*! | 7 | 2 | i | 102
O=C(O)Cn1cc(/C=C2\C(=O)NC(=O)N(c3ccc(Cl)cc3)C2=O)c2ccccc21 | 4 | -48 | -6 | 2 | i | 108
Cc1ccc([C@@H]2C[C@H]3[C@@H](CN2S(=O)(=O)c2ccc(Cl)cc2)C(=O)C[C@@H](c2ccccc2F)N3S(=O)(=O)c2ccc(C)cc2)cc1 | -4 | 5 | · | · | i | 97
COC(=O)C1=C(c2ccc(S(C)(=O)=O)cc2)C[C@@H]2CC[C@H]1N2C | -9 | 35* | 1 | -13 | i | 94
O=C(O)CCC(=O)NCCC1=c2ccccc2=N/C1=C\c1c(O)n(Cc2ccc(F)cc2)c(=S)[nH]c1=O | -3 | -68 | 20 | 6 | + | 103
CC1([N+](=O)[O-])COP(=O)(Nc2cccc(Br)c2)OC1 (stereo not drawn) | 0 | 2 | -243 | 1 | + | 295
Cc1ccsc1/C=C1\C(=O)NC(=S)N(C)C1=O | 7 | -13 | 11 | 5 | i | 96
CCOC(=O)c1c(/N=C/c2c(O)n(-c3ccc(F)cc3)c(=S)[nH]c2=O)sc2c1CCCC2 | -1 | -32 | 41 | -1 | i | 110
CNc1ccc2nc3ccccc3[n+](C)c2c1 | 23 | 29* | 16 | 1 | ? | 143
CC[C@H](C)/C=C(C)/C=C/C1=CC2=C(Cl)C(=O)[C@@](C)(OC(C)=O)C(=O)C2=CO1 | 2 | -19 | 8 | 67* | i | 101
O=S(=O)(c1ccc(Cl)cc1)N1Cc2ccccc2-n2nncc2C1 | 0 | -10 | · | · | i | 98
C[n+]1c2ccccc2nc2ccc(NCCO)cc21 | -9 | 14 | 26 | 9 | ? | 127
CCCCCCCCn1sccc1=O | 36 | -7 | · | 11 | + | 92
